MT1-MMP act inh: blocks activation of human MT1-MMP | 360,000 compounds, 0.061% hits | P50281 | HT1080 RFP-PRO-GFP cells, GFP/RFP ratio fluorescence, overnight; percent of plate control window, DMSO zero | GFP/RFP ratio change, % at 20 µM | AID 651647;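 active = GFP/RFP ratio change of at least 30% with cell ATP level not reduced by more than half and red fluorescence within 50% of control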
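Assay system: HT1080 RFP-PRO-GFP cells. Benchmarks: DMSO vehicle wells and RFP-L50D-GFP reporter cell wells. Times: overnight cell settling, then overnight compound exposure, 37 °C, 5% CO2. Compound: 20 µM single dose, 1% DMSO. Read-out basis: GFP/RFP fluorescence ratio.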
SKN-1 block: blocks SKN-1 activity in C. elegans. C. elegans VP596 Pgst-4::GFP/RFP ratio, acrylamide-induced, 24 h. inhibition, % at 21.8 µM. 360,000 compounds, 0.49% hits. AID 624304;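 active = interference check ratio from 0.5 to 1.5 plus GFP to RFP signal ratio inhibition reaching or exceeding a fixed threshold, cut at about 30% in these data, passing the limit was not always enough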
TbMetRS inhib: Trypanosoma brucei MetRS inhibition; purified T. brucei MetRS, ATP depletion, Kinase-Glo luminescence; inhibition, % at 11.9 µM; 360,000 compounds, 0.4% hits; AID 624268;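 active = inhibition above a per-plate cutoff of the control wells' mean inhibition plus 3 SD, cut at about 5.5% in these data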;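 also: 0% = DMSO wells median and 100% = median of wells with control inhibitor compound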
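Assay system: T. brucei methionyl-tRNA synthetase, purified | Medium: HEPES buffer with MgCl2, KCl, DTT, spermine, BSA, pyrophosphatase | Compound: 11.9 µM single point | Incubation: 15 min enzyme-compound preincubation, 2 h reaction, 10 min detection, 25 °C | Measured by: Kinase-Glo luciferase luminescence reporting remaining unconsumed ATP | Measure: % inhibition normalized to control-well medians | Replication: Singlicate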
Rin1 Abl inh: human Rin1-Abl interaction inhibition; AID 588664; inhibition, % at 7.35 µM; P00519+Q13671; TR-FRET Rin1/Abl binding, biochemical; 360,000 compounds, 0.4% hits; in the data active = inhibition above about 5%, passing the limit was not always enough
Target sequence (P00519 whole entry, looked up): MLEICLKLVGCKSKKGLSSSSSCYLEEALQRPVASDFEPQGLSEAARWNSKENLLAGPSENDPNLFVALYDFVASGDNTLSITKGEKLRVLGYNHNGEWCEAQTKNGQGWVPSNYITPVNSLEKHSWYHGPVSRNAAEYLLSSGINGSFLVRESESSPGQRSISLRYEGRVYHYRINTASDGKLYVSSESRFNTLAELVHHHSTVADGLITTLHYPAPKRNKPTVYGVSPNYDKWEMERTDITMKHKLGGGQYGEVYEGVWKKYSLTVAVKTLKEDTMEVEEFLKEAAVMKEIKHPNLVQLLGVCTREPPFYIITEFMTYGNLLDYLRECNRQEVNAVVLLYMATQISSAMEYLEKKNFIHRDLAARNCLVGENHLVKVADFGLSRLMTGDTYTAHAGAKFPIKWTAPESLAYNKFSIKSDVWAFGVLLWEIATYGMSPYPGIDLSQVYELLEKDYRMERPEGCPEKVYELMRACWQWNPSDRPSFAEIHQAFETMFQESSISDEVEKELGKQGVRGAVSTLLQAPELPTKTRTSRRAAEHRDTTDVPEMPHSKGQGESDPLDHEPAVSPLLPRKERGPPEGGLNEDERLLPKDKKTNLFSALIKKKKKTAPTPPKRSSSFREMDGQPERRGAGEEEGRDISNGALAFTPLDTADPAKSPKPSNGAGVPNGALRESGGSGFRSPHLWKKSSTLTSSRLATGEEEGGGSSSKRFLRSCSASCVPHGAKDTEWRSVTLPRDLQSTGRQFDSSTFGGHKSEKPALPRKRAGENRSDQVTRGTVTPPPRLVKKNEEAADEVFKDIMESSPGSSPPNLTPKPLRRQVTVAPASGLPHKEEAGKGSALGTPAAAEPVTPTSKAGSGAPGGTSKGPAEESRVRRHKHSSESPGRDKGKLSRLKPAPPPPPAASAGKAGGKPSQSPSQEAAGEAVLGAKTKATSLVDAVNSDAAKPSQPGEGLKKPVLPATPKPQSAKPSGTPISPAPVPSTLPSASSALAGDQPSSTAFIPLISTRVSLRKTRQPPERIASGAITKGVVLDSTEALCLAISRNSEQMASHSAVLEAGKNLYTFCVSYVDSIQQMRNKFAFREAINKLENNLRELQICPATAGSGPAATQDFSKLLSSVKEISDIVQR
Target sequence (Q13671 whole entry, looked up): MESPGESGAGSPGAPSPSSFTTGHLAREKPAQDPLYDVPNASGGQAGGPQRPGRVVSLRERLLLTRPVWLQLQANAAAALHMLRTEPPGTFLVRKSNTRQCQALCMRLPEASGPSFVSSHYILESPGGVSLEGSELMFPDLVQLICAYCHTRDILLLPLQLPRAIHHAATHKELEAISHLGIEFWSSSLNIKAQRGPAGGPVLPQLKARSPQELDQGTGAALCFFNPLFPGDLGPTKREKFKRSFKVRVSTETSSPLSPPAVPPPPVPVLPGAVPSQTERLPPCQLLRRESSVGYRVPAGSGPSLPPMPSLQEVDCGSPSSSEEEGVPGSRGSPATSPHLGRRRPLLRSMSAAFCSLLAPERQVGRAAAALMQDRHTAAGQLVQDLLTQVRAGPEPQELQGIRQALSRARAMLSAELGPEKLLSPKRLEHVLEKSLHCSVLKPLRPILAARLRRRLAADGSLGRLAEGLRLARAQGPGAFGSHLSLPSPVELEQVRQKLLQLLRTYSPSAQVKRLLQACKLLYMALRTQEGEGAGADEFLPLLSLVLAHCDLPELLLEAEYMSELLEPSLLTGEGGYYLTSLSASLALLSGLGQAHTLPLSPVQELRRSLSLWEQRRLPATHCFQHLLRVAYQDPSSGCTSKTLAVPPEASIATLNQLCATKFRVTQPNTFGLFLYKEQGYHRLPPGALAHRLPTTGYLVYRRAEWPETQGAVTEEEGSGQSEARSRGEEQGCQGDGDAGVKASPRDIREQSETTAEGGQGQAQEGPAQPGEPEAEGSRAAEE
Arrestin-AP2 inh: human beta-arrestin and AP2 interaction inhibition | FITC-arrestin peptide / GST-AP2 beads, flow cytometry; AP2 beta2 appendage carries R879A mutation | inhibition, % at 10 µM | 340,000 compounds, 0.31% hits | AID 504490;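 active = inhibition above a set limit, near 3 SD of compounds lacking own fluorescence, cut at about 54% in these data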;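 also: plate controls were DMSO wells for no effect and 5 µM unlabelled arrestin peptide for full effect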
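System: GST-AP2 R879A glutathione beads | Also added: FITC-arrestin peptide, 50 nM | Times: 12 min plus 1 h, RT | Signal: Bead flow cytometry, FITC channel | Buffer or medium: PBS with 0.05% Tween 20 and 0.1% BSA | Read-out basis: Percent drop in bead-associated FITC signal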
* marks the source's active call; other numbers are inactive results; / = no result given. Sampled rows, rich in hits. Any-hit rate of the full collection: about 1.6%.

SMILES	MT1-MMP act inh	SKN-1 block	TbMetRS inhib	Rin1 Abl inh	Arrestin-AP2 inh
O=C(NCc1ccccc1F)C1CC(=O)N(Cc2ccco2)C1 (stereo not given)	2	-4	0	-1	/
O=C(CSc1nnc2c(n1)[nH]c1ccc(F)cc12)Nc1ccccc1F	2	1	3	1	30
CCn1c(CSc2nnc(-c3ccncc3)n2C)nc2cc(C(=O)O)ccc21	21	41*	1	2	24
COc1ccc(-c2nnc(-c3ccc(Br)o3)o2)cc1OC	2	36*	-1	-11	3
COc1cccc(-c2cc(CNC(=O)[C@H]3O[C@@H](n4ccc(=O)[nH]c4=O)[C@H](O)[C@@H]3O)no2)c1	1	2	-1	1	/
CN(CCC(=O)Nc1ccc(Br)cc1)Cc1ccccc1	2	0	25*	-1	-5
CCc1nc2c(OCc3ccc(Cl)cc3)cccn2c1N(C)C(=O)c1ccncc1	-8	27	0	-3	/
Cc1c(NC(=O)NCCN2C(=O)C3C4C=CC(C4)C3C2=O)c(=O)n(-c2ccccc2)n1C (stereo not given)	-1	13	0	-3	5
COc1ccc(CNC(=O)c2ccc(N3CCC4(CC3)CC(c3ccc(Cl)cc3)=NO4)c(NC(=O)Cc3ccc(F)cc3)c2)cc1	0	1	0	3	31
COc1cc(/C=N/N2C(=O)CSC2=S)cc(Br)c1O	-43	43*	-1	-3	5
O=C(c1ccccc1)c1cc([N+](=O)[O-])ccc1N1CCOCC1	14	7	0	-3	7
NS(=O)(=O)c1ccc(N=Nc2c(O)ccc3ccccc23)cc1	1	4	0	-2	-11
O=C1[C@@H]2Cc3c([nH]c4ccccc34)C(c3ccc(Cl)cc3)N2C(=O)CN1CCO (stereo not given in full)	0	5	6.0*	3	-4
O=C(O)/C=C1\NC(=O)c2ccccc21	-3	2	-1	-2	4
O=C(/C(C=Nc1cccc(C(F)(F)F)c1)=C(/O)c1ccco1)C(F)(F)F	-8	8	0	-1	4
CC(C)(C)c1ccc(OCCCC(=O)NNC(=O)c2ccccc2O)cc1	2	-9	0	-3	-7
CC1(C(=O)NS(=O)(=O)c2ccccc2Cl)CCN1C(=O)c1ccco1 (stereo not given)	-2	4	0	3	/
CCOC(=O)[C@]12CCCC=C1N(Cc1ccc3c(c1)OCO3)C(=O)[C@H](CC(=O)N1CCN(C(=O)C3CC3)CC1)C2	2	6	0	/	/
COc1ccc(-c2csc(Nc3ccccc3)n2)cc1	2	35*	0	-5	-25
COC(=O)c1cc(NC(=O)CC2SCCNC2=O)cc(C(=O)OC)c1 (stereo not given)	3	10	-2	-1	2
Cc1ccc2nc(-c3ccc(N)cc3)sc2c1	-3	42*	0	0	9
COc1ccc(CNC(=O)c2c(N)n(CCCN3CCOCC3)c3nc4ccccc4nc23)cc1	-1	36*	-1	-6	5
O=c1cc(/C=C/c2ccccc2)oc2ccccc12	2	43*	0	2	5
CN(N=O)c1ccc(CC2CCc3ccccc32)cc1 (stereo not given)	3	44*	0	2	-1
Cc1cc(C)c(NC(=O)CS(=O)CC(=O)Nc2ccc(N3CCOCC3)cc2)c(C)c1 (stereo not given)	-3	35*	0	1	24
SMILES	MT1-MMP act inh	SKN-1 block	TbMetRS inhib	Rin1 Abl inh	Arrestin-AP2 inh
O=C(Nc1ccc(Cl)cc1)c1csc([C@@H]2O[C@H](CO)[C@@H](O)[C@H]2O)n1	1	10	0	1	/
CCOC(=O)C1=C(COC(=O)CNC(=O)c2ccc(C)cc2)NC(=O)NC1C (stereo not given)	-2	-18	0	-2	-9
Cc1nonc1OCCNc1ccc([N+](=O)[O-])cc1[N+](=O)[O-]	13	21	1	-7	21
COc1cccc(NC(=O)CN(C)C(=O)C(CCSC)NC(=O)c2ccco2)c1 (stereo not given)	2	-8	0	3	-4
CCc1nnc(NC(=O)CSc2ccc(-c3nc4ccccc4[nH]3)cn2)s1	5	3	9.9*	0	-2
Cc1cc2cc(CNC(=O)c3cccc([N+](=O)[O-])c3)ccc2n1C	-1	47*	-1	-4	17
O=C1CCCC(O)=C1C(C#Cc1ccccc1)C1=C(O)CCCC1=O	-3	9	-1	-1	17
CSc1ccc(-c2nnn(Cc3ccc(Br)cc3)n2)cc1	0	36*	0	-4	-4

Compound activity (PubChem BioAssay)
